This note sets out measurements from ChEMBL document CHEMBL5230175, “The war on hTG2: warhead optimization in small molecule human tissue transglutaminase inhibitors” (RSC Med Chem, 2023).

SMILES strings stand for the structures. pKi: −log10 of the molar value.

Series [1] concerns the target T1, Protein-glutamine gamma-glutamyltransferase (Homo sapiens) (UniProt P21980).
T1 sequence (whole entry): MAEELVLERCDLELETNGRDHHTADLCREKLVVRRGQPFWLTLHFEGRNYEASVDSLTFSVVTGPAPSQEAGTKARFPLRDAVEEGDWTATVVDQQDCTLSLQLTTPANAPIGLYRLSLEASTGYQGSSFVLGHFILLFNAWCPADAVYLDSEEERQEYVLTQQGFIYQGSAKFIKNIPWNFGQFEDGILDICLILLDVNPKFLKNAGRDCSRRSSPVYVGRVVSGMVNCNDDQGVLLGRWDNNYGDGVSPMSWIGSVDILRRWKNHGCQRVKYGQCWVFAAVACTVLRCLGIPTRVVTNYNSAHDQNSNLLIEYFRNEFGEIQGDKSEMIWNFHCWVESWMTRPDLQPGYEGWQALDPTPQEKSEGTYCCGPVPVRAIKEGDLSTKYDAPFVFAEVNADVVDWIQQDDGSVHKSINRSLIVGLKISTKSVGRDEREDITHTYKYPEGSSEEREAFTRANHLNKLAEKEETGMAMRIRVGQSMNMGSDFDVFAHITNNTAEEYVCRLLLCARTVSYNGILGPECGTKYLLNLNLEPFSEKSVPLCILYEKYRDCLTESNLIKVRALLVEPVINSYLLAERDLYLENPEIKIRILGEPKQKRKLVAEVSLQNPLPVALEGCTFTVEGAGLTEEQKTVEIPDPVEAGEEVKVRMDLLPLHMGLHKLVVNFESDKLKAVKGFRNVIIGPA
Put plainly: Irreversible inhibition of human recombinant tissue transglutaminase expressed in Escherichia coli using Cbz-Glu-(gamma-p-nitrophenylester)Gly (AL5) as substrate assessed as substrate hydrolysis by measuring Kinact/Ki ratio by linear regression analysis. The method, boiled down:
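For TG2/AL5 under Kitz–Wilson conditions (100 μM AL5, pH 6.9 MOPS, 25 °C, 405 nm), kinact/KI was taken from simple linear regression of kobs against corrected inhibitor concentration at the lowest inhibitor concentrations.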

The nature of series [2]: Metabolic stability in human whole blood assessed as half-life at 1 to 5 uM measured upto 120 mins by LC-MS/MS analysis. The format is ADME, tissue-based. The settings on record: dose 1-5 µM. Summed up: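 Pooled human whole blood (K3-EDTA) was spiked to 1 or 5 μM compound. Aliquots taken at 0, 15, 30, 60 and 120 min were quenched in acetonitrile with 0.1% formic acid and internal standard, then analysed by LC-MS/MS. Percent parent remaining is the peak-area ratio versus T = 0; half-life comes from an exponential decay fit.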

In series [3] the target is T2, Coagulation factor XIII A chain (Homo sapiens) (UniProt P00488).
T2 sequence (whole entry): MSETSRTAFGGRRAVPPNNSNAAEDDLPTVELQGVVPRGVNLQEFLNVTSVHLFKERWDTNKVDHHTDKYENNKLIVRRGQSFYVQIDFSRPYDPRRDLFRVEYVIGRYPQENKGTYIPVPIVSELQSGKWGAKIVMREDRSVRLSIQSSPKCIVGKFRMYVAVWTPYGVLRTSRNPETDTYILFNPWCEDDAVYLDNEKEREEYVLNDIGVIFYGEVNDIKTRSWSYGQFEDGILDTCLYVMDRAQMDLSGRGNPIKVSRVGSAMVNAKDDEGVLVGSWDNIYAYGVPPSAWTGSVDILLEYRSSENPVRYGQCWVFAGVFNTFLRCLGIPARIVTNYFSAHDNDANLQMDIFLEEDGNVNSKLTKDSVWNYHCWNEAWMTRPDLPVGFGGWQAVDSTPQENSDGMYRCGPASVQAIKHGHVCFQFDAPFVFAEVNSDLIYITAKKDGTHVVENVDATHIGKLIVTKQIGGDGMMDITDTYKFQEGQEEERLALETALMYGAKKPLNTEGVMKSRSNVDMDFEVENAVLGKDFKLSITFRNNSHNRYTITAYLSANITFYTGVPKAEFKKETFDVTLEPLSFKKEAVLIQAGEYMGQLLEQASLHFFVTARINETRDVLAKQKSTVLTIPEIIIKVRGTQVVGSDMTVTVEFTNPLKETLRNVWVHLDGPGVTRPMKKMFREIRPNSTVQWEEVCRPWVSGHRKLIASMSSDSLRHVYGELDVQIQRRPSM
Nature of the series: Reversible inhibition of human factor XIIIa using peptidic FRET-quenched probe A101 as substrate by fluorescence based assay relative to control. As to conditions: concentration not given here.

The target of series [4] is T3, Protein-glutamine gamma-glutamyltransferase K (Homo sapiens) (UniProt P22735).
T3 sequence (whole entry): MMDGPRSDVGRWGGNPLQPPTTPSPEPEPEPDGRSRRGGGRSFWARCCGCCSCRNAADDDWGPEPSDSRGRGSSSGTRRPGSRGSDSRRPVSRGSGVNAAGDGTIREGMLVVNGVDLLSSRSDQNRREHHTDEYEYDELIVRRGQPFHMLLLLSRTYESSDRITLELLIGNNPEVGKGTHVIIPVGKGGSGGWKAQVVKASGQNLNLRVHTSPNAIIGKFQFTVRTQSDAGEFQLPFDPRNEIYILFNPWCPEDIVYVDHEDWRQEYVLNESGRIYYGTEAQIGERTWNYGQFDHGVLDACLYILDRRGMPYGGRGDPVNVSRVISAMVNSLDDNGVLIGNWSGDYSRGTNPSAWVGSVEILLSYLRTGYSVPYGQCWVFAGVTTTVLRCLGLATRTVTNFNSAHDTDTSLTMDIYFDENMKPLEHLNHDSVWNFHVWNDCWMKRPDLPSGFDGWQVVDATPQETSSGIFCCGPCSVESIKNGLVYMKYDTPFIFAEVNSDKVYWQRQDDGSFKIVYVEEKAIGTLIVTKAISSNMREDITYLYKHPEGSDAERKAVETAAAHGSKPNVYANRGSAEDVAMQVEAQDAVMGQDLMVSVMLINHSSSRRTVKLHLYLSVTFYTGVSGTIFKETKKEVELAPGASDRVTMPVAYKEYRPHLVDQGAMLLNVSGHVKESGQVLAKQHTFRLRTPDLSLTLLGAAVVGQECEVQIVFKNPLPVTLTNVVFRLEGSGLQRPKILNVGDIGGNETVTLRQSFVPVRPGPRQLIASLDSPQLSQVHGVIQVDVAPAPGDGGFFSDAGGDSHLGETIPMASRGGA
Nature of the series: Irreversible inhibition of human TG1 using Cbz-Glu-(gamma-p-nitrophenylester)Gly (AL5) as substrate assessed as substrate hydrolysis by measuring observed binding constant incubated for 100 mins by colorimetric assay.

Series [5] deals with T4, Protein-glutamine gamma-glutamyltransferase (Homo sapiens, UniProt P21980).
T4 sequence (P21980 whole entry): T1 sequence (whole entry)
Nature of the series: Irreversible inhibition of human recombinant tissue transglutaminase expressed in Escherichia coli using Cbz-Glu-(gamma-p-nitrophenylester)Gly (AL5) as substrate assessed as substrate hydrolysis by measuring KI incubated for 20 mins by colorimetric analysis.

Series [6] in a line: Ratio of Kinact/Ki for inhibition of human tissue transglutaminase assessed as substrate hydrolysis to corrected second order rate constant (K2 corrected) for GSH reactivity in aqueous buffer assessed as GSH adduct formation. Type of series: physicochemical.
The nature of series [7]: Metabolic stability in pooled cryopreserved human hepatocytes assessed as half-life at 1 uM measured upto 120 mins by LC-MS/MS analysis. Type of series: ADME, cell-based, Hepatocyte. The method, boiled down:
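Samples were taken at 0, 5, 15, 30, 60 and 120 min, acetonitrile-quenched with internal standard, and analysed by LC-MS/MS. Half-life came from exponential decay of the parent/IS ratio relative to T = 0.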

A short description of series [8]: GSH reactivity in aqueous buffer assessed as GSH adduct formation by measuring corrected intrinsic second order rate constant (K2 corrected) by HPLC analysis. Type of series: physicochemical. The method, boiled down:
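GSH stock diluted to final 15 mM in aqueous buffer (pH 8.0 used, 7.4 too slow), reaction started with inhibitor at final 0.5 mM, 2% v/v DMSO. Incubated at 22 °C and aliquots taken over at least 5–6 half-lives. HPLC with UV 214/254 nm tracked adduct growth and inhibitor loss, fitted mono-exponentially to give pseudo-first-order kobs. kobs was divided by [thiol] and then by the thiolate fraction (pKa 8.7) to give kcorr2. Run in duplicate.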

Series [9] has as its target T1, Protein-glutamine gamma-glutamyltransferase (Homo sapiens). Put plainly: Irreversible inhibition of human recombinant tissue transglutaminase expressed in Escherichia coli using Cbz-Glu-(gamma-p-nitrophenylester)Gly (AL5) as substrate assessed as substrate hydrolysis by measuring Kinact/Ki ratio incubated for 20 mins by colorimetric analysis.
For series [10] the target is unchanged. Put plainly: Inhibition of human recombinant tissue transglutaminase expressed in Escherichia coli using Cbz-Glu-(gamma-p-nitrophenylester)Gly (AL5) as substrate assessed as substrate hydrolysis by measuring Kinact incubated for 20 mins by colorimetric analysis.
The target is the same in series [11]. Put plainly: Irreversible inhibition of human TG2 using Cbz-Glu-(gamma-p-nitrophenylester)Gly (AL5) as substrate assessed as substrate hydrolysis by measuring observed binding constant incubated for 20 mins by colorimetric assay.
Series [12] has as its target T4, Protein-glutamine gamma-glutamyltransferase. Nature of the series: Reversible inhibition of human recombinant tissue transglutaminase expressed in Escherichia coli using Cbz-Glu-(gamma-p-nitrophenylester)Gly (AL5) as substrate assessed as substrate hydrolysis by measuring Ki incubated for 20 mins by colorimetric analysis. Summed up:
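For TG2 reversible inhibition, the same AL5 colorimetric assay (MOPS pH 6.9, 7.5 mM CaCl2, 0.25 μM TG2, 405 nm) was run at 100 and 50 μM AL5. Initial rates were taken over the first 10% conversion of the uninhibited control, and 1/v0 was plotted against [I] in a Dixon plot; Ki came from the intersection of the lines.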

For the molecule `C=C(Cl)C(=O)NCC(=O)N1CCN(C(=O)C23CC4CC(CC(C4)C2)C3)CC1`, the Ratio in series [1] was 3140 10^3/M/min; in [6], 0.053; in series [9], 3130 10^3/M/min. In series [2], the half-life (as a rule, the time in which the quantity being followed falls by half) at up to 5 µM was 0.533 h. Also, in [3], the inhibition (usually the change of the read-out against control, counted positive when it falls) is 76%. In addition, the figures for the K in [4], in series [8] and in series [11] were 0.022 min⁻¹, 59.387 10^-3/M/min and 0.509 min⁻¹, respectively. Moreover, in [5], the pKi (as a rule, the negative decadic logarithm of the Ki, by convention in mol/L) is 5.63. For the same molecule, the half-life at 1 µM in series [7] was determined as 1.53 h. Also, the Kinact in series [10] was found to be 7.28 min⁻¹.

Take `C=C(F)C(=O)NCC(=O)N1CCN(C(=O)C23CC4CC(CC(C4)C2)C3)CC1`: the values for the Ratio in series [1] and in series [9] were 28.5 10^3/M/min and 30.4 10^3/M/min, respectively. Also, the pKi in series [5] was 4.42. In addition, the Kinact in series [10] came to 1.17 min⁻¹.

Regarding `O=C(CN=C=S)N1CCN(C(=O)C23CC4CC(CC(C4)C2)C3)CC1`, the Ratio is 17.7 10^3/M/min in series [1] and 26.3 10^3/M/min in series [9]. The pKi in series [5] was 5.05. Moreover, in series [10], the Kinact was 0.23 min⁻¹.

For the molecule `C=C(C(=O)NCC(=O)N1CCN(C(=O)C23CC4CC(CC(C4)C2)C3)CC1)C(F)(F)F`, the figures for the Ratio in series [1] and in [9] were 209 10^3/M/min and 171 10^3/M/min, respectively. For the same molecule, in [5], the pKi is 4.51. Further, in [10], the Kinact turned out to be 5.22 min⁻¹.

`O=C(NCC(=O)N1CCN(C(=O)C23CC4CC(CC(C4)C2)C3)CC1)C(F)Cl` (configuration not stated): the Ratio was 16 10^3/M/min in series [1] and 17.8 10^3/M/min in [9]. Also, the pKi in series [5] is 4.05. For the same molecule, in [10], the Kinact was 1.57 min⁻¹.

As for `C#CC(=O)NCC(=O)N1CCN(C(=O)C23CC4CC(CC(C4)C2)C3)CC1`, the results for the Ratio in series [1] and in [9] were 87.7 10^3/M/min and 97.5 10^3/M/min, respectively. In addition, in [5], the pKi is 4.15. Also, the Kinact in series [10] amounted to 6.83 min⁻¹.

In the case of `CC(=O)C(=O)NCC(=O)N1CCN(C(=O)C23CC4CC(CC(C4)C2)C3)CC1`, in [12], the negative logarithm of the Ki (pKi) is 3.81.

As to `[N-]=[N+]=CC(=O)NCC(=O)N1CCN(C(=O)C23CC4CC(CC(C4)C2)C3)CC1`, the results for the Ratio in series [1] and in series [9] were 95 10^3/M/min and 107 10^3/M/min, respectively. The pKi in series [5] is 4.58. In series [10], the Kinact came out at 2.82 min⁻¹.

For `C[S+]([O-])CCCCN=C=S` (configuration not stated) [SULFORAPHANE], in [5], the pKi is 3.44. For the same molecule, the Kinact in series [10] was 0.27 min⁻¹.

Regarding `C/C=C/C(=O)NCC(=O)N1CCN(C(=O)C23CC4CC(CC(C4)C2)C3)CC1`, the Ratio in [1] is 6.7 10^3/M/min; in series [9], 8.3 10^3/M/min. Also, in [5], the negative-log Ki (pKi) is 4.21.

As for `C=C(Br)C(=O)NCC(=O)N1CCN(C(=O)C23CC4CC(CC(C4)C2)C3)CC1`, the values for the Ratio in [1] and in series [9] were 2320 10^3/M/min and 2410 10^3/M/min, respectively. In addition, the K in [4] is 0.018 min⁻¹; in [11] it was 0.497 min⁻¹. For the same molecule, the pKi in [5] is 5.71. Moreover, in [10], the Kinact was found to be 4.69 min⁻¹.
